Published values pooled from the literature.
Protocols differ between the studies behind these lines.
Target: Phosphatidylinositol 4-phosphate 5-kinase type-1 alpha (PIP5K1A, Homo sapiens, UniProt Q99755)

Compound | test | setting | remaining binding [%]
COc1ccc2cc(OCC3(C(=O)O)CN(C(=O)c4ccc(F)cc4)C3)ccc2c1 | cell-free assay, competition with immobilised ligand | 1 µM | 100
C[C@@H](c1ccc(-n2cnc3c(N)ncnc32)cc1)N1CCc2nn(C)c(Cc3ccccc3)c2C1=O | binding, competition with immobilised ligand | 0.1 µM | 87
Cc1cnn2ncc(-c3ccnc(N(C)C)n3)c2c1 | binding | 1 µM | 100
Cc1cc(NC(=O)c2cccc(S(F)(F)(F)(F)F)c2)cc(-n2ccn3nc(-c4cccnc4)cc23)c1 | cell-free assay, competition with immobilised ligand | 1 µM | 100
c1cncc(-c2cccc(Nc3nccc(NC4CCCCC4)n3)c2)c1 | binding, competition with immobilised ligand | 10 µM | 71
O=C(c1ccc(Nc2nccc(-c3cc4ccccc4s3)n2)cc1)N1CCC(N2CCCC2)CC1 | binding, competition with immobilised ligand | 1 µM | 2.8
CN(c1nccc(-c2cnn3ncccc23)n1)C1CC1 | binding | 1 µM | 100
Cc1nc(NC(=O)N2CCC[C@H]2C(N)=O)sc1-c1ccnc(C(C)(C)C(F)(F)F)c1 | binding, competition with immobilised ligand | 10 µM | 59
C[C@@H]1CCN(c2nccc(-c3cnn4ncccc34)n2)C1 | binding | 1 µM | 52
COc1cc(-c2cn(C3CCc4ccccc4N(CC(F)(F)F)C3=O)nn2)ccc1-n1ccc(C)n1 (stereo not shown) | cell-free assay, competition with immobilised ligand | 1 µM | 96
O=C(c1ccc(Nc2ncc(Cl)c(-c3ccc(Cl)s3)n2)cc1)N1CCC(N2CCCC2)CC1 | binding, competition with immobilised ligand | 1 µM | 3
COc1cnc(Nc2cccc(S(N)(=O)=O)c2)nc1N1CCN(c2ccccc2)CC1 | binding, competition with immobilised ligand | 1 µM | 93
CN(C(=O)c1ccccc1)c1cc(N(C)c2ccc3c(c2)CCc2ccc(C(=O)NCCN4CCOCC4)cc2C3=O)ccc1F | cell-free assay, competition with immobilised ligand | 1 µM | 100
c1cnn2ncc(-c3ccnc(N4CCC45COC5)n3)c2c1 | binding | 1 µM | 100
O=C(Nc1ccc(Oc2ccc(F)cc2)cc1)N1CCc2ncccc2[C@H]1c1ccc(F)cc1 | cell-free assay, competition with immobilised ligand | 1 µM | 95
O=C(c1ccc(Nc2ncc(Cl)c(-c3cc4ccccc4s3)n2)cc1)N1CCC(N2CCCC2)CC1 | binding, competition with immobilised ligand | 1 µM | 2.2
CN(C)c1nccc(-c2cnn3ncccc23)n1 | binding | 1 µM | 100
C[C@H](c1cccc(C#N)c1)n1cc(Cl)cc(C(N)=O)c1=N | cell-free assay, competition with immobilised ligand | 1 µM | 100
O=C(Nc1c[nH]nc1C(=O)NC1CCNCC1)c1cc(F)cc(F)c1 | binding, competition with immobilised ligand | 1 µM | 100
N[C@@H]1CCN(c2nccc(-c3cnn4ncccc34)n2)C1 | binding | 1 µM | 100
CCCOc1ccc([C@@H]2[C@@H](C(=O)O)[C@H](c3ccc4c(c3)OCO4)CN2CC(=O)Nc2c(CC)cccc2CC)cc1 | cell-free assay, competition with immobilised ligand | 1 µM | 90
FC(F)(F)Oc1cccc(-c2cnc3ccc(-c4ccncc4)nn23)c1 | cell-free assay, competition with immobilised ligand | 5 µM | 20
